# Source: ChEMBL document CHEMBL5230175, “The war on hTG2: warhead optimization in small molecule human tissue transglutaminase inhibitors” (RSC Med Chem, 2023)
# Experiments:
# [1] = biological target: T1, Protein-glutamine gamma-glutamyltransferase K (Homo sapiens) (UniProt P22735); experiment: Irreversible inhibition of human TG1 using Cbz-Glu-(gamma-p-nitrophenylester)Gly (AL5) as substrate assessed as substrate hydrolysis by measuring observed binding constant incubated for 100 mins by colorimetric assay
# T1 sequence (whole entry): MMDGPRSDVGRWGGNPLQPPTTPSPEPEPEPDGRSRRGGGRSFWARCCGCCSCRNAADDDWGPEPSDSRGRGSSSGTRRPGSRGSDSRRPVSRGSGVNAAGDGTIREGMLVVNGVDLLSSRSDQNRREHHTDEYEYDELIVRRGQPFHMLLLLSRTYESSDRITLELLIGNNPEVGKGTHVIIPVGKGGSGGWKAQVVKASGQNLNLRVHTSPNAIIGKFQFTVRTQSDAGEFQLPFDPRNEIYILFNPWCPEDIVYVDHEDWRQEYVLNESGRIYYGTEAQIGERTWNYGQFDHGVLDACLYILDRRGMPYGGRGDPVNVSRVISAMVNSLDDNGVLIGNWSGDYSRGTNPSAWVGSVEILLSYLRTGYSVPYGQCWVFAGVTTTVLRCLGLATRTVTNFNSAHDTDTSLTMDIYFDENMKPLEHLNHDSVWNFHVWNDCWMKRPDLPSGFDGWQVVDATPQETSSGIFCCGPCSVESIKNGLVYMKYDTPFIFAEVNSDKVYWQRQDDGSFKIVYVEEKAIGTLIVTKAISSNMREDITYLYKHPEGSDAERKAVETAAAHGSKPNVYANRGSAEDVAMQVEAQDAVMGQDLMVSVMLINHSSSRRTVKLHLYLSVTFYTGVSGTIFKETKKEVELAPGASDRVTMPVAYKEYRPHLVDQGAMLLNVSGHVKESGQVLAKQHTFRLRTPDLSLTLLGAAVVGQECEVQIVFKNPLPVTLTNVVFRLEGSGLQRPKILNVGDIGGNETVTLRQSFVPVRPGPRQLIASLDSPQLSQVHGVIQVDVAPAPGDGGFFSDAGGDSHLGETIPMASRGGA
# [2] = Metabolic stability in pooled cryopreserved human hepatocytes assessed as half-life at 1 uM measured upto 120 mins by LC-MS/MS analysis; type: ADME, cell-based, Hepatocyte
# Outline: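 Samples were taken at 0, 5, 15, 30, 60 and 120 min, acetonitrile-quenched with internal standard, and analysed by LC-MS/MS. Half-life came from exponential decay of the parent/IS ratio relative to T = 0.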
# [3] = Metabolic stability in human whole blood assessed as drug degradation measured upto 120 mins by LC-MS/ms analysis; type: ADME, tissue-based; details: 2 h
# Outline: (§1)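 Pooled human whole blood (K3-EDTA) was spiked to 1 or 5 μM compound. Aliquots taken at 0, 15, 30, 60 and 120 min were quenched in acetonitrile with 0.1% formic acid and internal standard, then analysed by LC-MS/MS. Percent parent remaining is the peak-area ratio versus T = 0; half-life comes from an exponential decay fit.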
# [4] = Metabolic stability in human whole blood assessed as half-life at 1 to 5 uM measured upto 120 mins by LC-MS/MS analysis; type: ADME, tissue-based; details: dose 1-5 µM; outline: as §1
# [5] = biological target: T2, Coagulation factor XIII A chain (Homo sapiens) (UniProt P00488); experiment: Irreversible inhibition of human factor XIIIa using peptidic FRET-quenched probe A101 as substrate assessed as observed binding constant by fluorescence based assay
# T2 sequence (whole entry): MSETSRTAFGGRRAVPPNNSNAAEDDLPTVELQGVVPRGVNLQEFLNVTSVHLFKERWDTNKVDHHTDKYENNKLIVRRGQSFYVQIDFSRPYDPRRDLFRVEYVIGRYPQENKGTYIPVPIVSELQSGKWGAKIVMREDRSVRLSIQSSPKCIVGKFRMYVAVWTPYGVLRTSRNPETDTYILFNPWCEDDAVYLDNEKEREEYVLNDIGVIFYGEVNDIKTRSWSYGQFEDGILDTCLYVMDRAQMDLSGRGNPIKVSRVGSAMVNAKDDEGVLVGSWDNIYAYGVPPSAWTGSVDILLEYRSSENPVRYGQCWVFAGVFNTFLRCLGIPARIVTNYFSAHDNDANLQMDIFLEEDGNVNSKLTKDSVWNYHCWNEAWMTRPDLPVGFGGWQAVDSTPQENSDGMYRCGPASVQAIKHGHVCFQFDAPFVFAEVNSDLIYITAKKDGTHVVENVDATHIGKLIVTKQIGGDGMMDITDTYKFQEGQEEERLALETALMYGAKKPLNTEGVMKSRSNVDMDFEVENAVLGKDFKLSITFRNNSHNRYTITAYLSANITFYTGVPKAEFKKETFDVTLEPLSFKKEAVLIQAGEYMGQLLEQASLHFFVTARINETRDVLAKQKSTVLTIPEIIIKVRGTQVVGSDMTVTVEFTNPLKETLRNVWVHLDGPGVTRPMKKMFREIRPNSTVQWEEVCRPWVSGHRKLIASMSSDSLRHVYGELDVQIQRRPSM
# [6] = biological target: T3, Protein-glutamine gamma-glutamyltransferase (Homo sapiens) (UniProt P21980); experiment: Irreversible inhibition of human TG2 using Cbz-Glu-(gamma-p-nitrophenylester)Gly (AL5) as substrate assessed as substrate hydrolysis by measuring observed binding constant incubated for 20 mins by colorimetric assay
# T3 sequence (whole entry): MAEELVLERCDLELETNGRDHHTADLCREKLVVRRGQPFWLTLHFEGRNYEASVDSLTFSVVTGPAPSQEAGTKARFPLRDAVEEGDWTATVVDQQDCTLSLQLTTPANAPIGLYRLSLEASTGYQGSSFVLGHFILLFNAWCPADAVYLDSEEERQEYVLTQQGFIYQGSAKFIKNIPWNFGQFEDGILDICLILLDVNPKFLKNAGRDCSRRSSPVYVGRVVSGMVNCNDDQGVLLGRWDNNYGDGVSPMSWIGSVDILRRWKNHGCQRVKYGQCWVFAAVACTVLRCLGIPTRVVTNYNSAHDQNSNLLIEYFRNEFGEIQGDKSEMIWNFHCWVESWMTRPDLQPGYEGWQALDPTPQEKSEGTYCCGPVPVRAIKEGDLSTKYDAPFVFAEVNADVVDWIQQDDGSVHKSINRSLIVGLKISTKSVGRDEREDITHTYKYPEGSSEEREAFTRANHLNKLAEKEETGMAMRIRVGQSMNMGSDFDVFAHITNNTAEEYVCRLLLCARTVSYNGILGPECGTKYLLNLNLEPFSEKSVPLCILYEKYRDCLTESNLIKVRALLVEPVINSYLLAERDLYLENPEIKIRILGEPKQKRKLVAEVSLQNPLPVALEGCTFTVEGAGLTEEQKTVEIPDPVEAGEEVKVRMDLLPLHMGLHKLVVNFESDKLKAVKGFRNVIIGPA
SMILES,K [1],half-life at 1 µM [2],Stability [3],half-life at up to 5 µM [4],K [5],K [6]
C=CC(=O)NCC(=O)N1CCN(C(=O)C23CC4CC(CC(C4)C2)C3)CC1,0.023 min⁻¹,> 2 h,Stable,> 2 h,0.051 min⁻¹,0.5 min⁻¹
O=C(CCl)NCC(=O)N1CCN(C(=O)C23CC4CC(CC(C4)C2)C3)CC1,0.018 min⁻¹,> 2 h,Stable,> 2 h,0.013 min⁻¹,0.537 min⁻¹
